The record followed here is PubChem BioAssay AID588553 (Broad Institute, 2011).

One may read the AC50 as the concentration at which the activity in the assay is half-maximal.

Scavenger receptor class B member 1 (Mus musculus), sequence (Q61009 whole entry, looked up): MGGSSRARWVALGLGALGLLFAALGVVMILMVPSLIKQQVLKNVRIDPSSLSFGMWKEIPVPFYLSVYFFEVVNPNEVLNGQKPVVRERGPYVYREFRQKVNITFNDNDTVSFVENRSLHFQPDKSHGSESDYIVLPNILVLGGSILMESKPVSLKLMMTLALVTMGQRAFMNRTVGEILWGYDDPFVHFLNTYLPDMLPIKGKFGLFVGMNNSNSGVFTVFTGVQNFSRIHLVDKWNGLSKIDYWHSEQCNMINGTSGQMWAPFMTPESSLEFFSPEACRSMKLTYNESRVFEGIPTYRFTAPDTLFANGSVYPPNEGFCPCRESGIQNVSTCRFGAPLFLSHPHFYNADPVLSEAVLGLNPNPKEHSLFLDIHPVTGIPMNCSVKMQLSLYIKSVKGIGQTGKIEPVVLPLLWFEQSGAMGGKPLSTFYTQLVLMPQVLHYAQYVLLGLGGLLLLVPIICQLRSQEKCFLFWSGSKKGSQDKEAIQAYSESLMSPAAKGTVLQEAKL

For this test, the target named is Scavenger receptor class B member 1 (Mus musculus) (UniProt Q61009). Briefly: inhibition of HDL lipid transfer via mSR-BI – ldlA[mSR-BI] CHO cells, powder samples, set 3, dose response (AID 588553). The settings on record: DiI-HDL uptake fluorescence, 3 h. The essentials:
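System: ldlA[mSR-BI] CHO cells; Reagent: DiI-HDL at 10 µg/mL; Times: 3 h at 37 °C; Measured by: bottom-read fluorescence after PBS washes, excitation 550 nm, emission 595 nm; Control set: DMSO and BLT-1.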
With `CCC(=O)N1CCc2cc(-c3csc(NC(=O)c4ccco4)n3)ccc21`, the AC50 is 58.7 nM. As for `CC(C(=O)NC1CCCC1)N(C(=O)Cn1nnc(-c2ccc3c(c2)OC(F)(F)O3)n1)C1CCCCC1` (configuration not stated), the figure is 225 nM; as for `CCCCCCC1CCC/C1=N\NC(N)=S` (configuration not stated), less than 15 nM; as for `COc1ccc(-c2cc(CC(=O)N(C3CCCCC3)C(C)C(=O)NC3CCCC3)no2)cc1OC` (configuration not stated), 15.4 nM. As for `O=C(Nc1nc(-c2ccc3c(c2)CCN3)cs1)c1ccco1`, the figure is less than 15 nM; as for `COc1ccc(-c2nc(CC(=O)N(C3CCCCC3)C(C)C(=O)NC3CCCC3)cs2)cc1OC` (configuration not stated), 6280 nM. As for `COc1ccc(-c2nnn(CC(=O)N(CC(=O)NC3CCCC3)C3CCCCC3)n2)cc1OC`, the figure is less than 15 nM; as for `CCC(=O)N1CCc2cc(-c3csc(/N=C(/OC)c4cc(OC)cc(OC)c4)n3)ccc21`, 44.1 nM. As for `O=C(CN(C(=O)Cn1nnc(-c2ccc(Cl)c(Cl)c2)n1)C1CCCCC1)NC1CCCC1`, the AC50 is 303 nM. On to `COc1cc(OC)cc(C(=O)Nc2nc(-c3ccc4[nH]ccc4c3)cs2)c1`, for which the AC50 is 228 nM. Turning to `O=C(CN(C(=O)Cn1nnc(-c2ccc3c(c2)OC(F)(F)O3)n1)C1CCCCC1)NC1CCCC1`, the half-maximal activity concentration (AC50) is 65.3 nM. On to `COCC(=O)N1CCc2cc(-c3csc(NC(=O)c4cc(OC)cc(OC)c4)n3)ccc21`, for which the AC50 is less than 15 nM. For the compound `CCC(=O)N1CCc2cc(-c3csc(N(C)C(=O)c4cc(OC)cc(OC)c4)n3)ccc21`, the AC50 was 180 nM. With `CC(C(=O)NC1CCCC1)N(C(=O)Cn1nnc(-c2ccc3c(c2)OCO3)n1)C1CCCCC1` (configuration not stated) the figure was 17 nM; with `COc1cc(OC)cc(C(=O)Nc2nc(-c3ccc4c(c3)CCN4C(=O)OC(C)(C)C)cs2)c1`, less than 15 nM; with `CC(C)(C)OC(=O)N1CCc2cc(-c3noc(NC(=O)c4ccco4)n3)ccc21`, 13900 nM. Take `COc1cc(OC)cc(C(=O)Nc2nc(-c3ccc4c(c3)CCN4C(=O)CN(C)C)cs2)c1`: the half-maximal activity concentration (AC50) is less than 15 nM. For the compound `COc1cc(OC)cc(C(=O)Nc2nc(-c3ccc4c(c3)CCN4)cs2)c1`, the concentration at half-maximal activity (AC50) is 113 nM.

For `CCC(=O)N1CCc2cc(-c3csc(NC(=O)c4cc(OC)c(OC)c(OC)c4)n3)ccc21`, the AC50 was less than 15 nM.

Regarding `CCC(=O)Nc1ccc(-c2csc(NC(=O)c3ccco3)n2)cc1`, the AC50 is 2010 nM.

On to `CCNC(=O)N1CCc2cc(-c3csc(NC(=O)c4cc(OC)cc(OC)c4)n3)ccc21`, for which the concentration at half-maximal activity (AC50) is less than 15 nM.

Take `CCC(=O)N1CCc2cc(-c3csc(NC(=O)c4cc(OC)cc(OC)c4)n3)ccc21`: the half-maximal activity concentration (AC50) is 52.9 nM. Turning to `COC(=O)N1CCc2cc(-c3csc(NC(=O)c4cc(OC)cc(OC)c4)n3)ccc21`, the concentration at half-maximal activity (AC50) is 26.9 nM. As for `CCC(=O)Nc1ccc(-c2csc(N)n2)cc1`, the AC50 is 140 nM. Regarding `CC(C(=O)NC1CCCC1)N(C(=O)Cn1nnc(-c2ccc3c(c2)OCO3)n1)C1CCOCC1` (configuration not stated), the concentration at half-maximal activity (AC50) was 836 nM. Turning to `CCC(=O)N1CCc2cc(-c3csc(NC(=O)c4cccc(OC(F)(F)F)c4)n3)ccc21`, the concentration at half-maximal activity (AC50) is 29.2 nM. On to `COc1cc(OC)cc(C(=O)Nc2nc(-c3ccc4c(c3)CCN4C(C)=O)cs2)c1`, for which the AC50 is 17.4 nM. Take `CC(C(=O)NC1CCCC1)N(C(=O)Cn1nnc(-c2ccc(Cl)c(Cl)c2)n1)C1CCCCC1` (configuration not stated): the concentration at half-maximal activity (AC50) was 108 nM. Regarding `CCC(=O)N1CCc2cc(-c3csc(NC(=O)c4cc5cccnc5o4)n3)ccc21`, the AC50 is 141 nM. With `O=C(CN(C(=O)Cn1nnc(-c2ccc3c(c2)OCO3)n1)C1CCCCC1)NC1CCCC1` the figure was less than 15 nM; with `CCCN1CCc2cc(-c3csc(NC(=O)c4cc(OC)cc(OC)c4)n3)ccc21`, 89.5 nM. Regarding `CCC(=O)Nc1ccc(-c2csc(NC(=O)c3cccc(OC)c3)n2)cc1`, the AC50 is 44.7 nM.
